According to ChEMBL document CHEMBL2384914, “Synthetic tactics of new class of 4-aminothieno[2,3-d]pyrimidine-6-carbonitrile derivatives acting as antimicrobial agents” (2013):

What was measured:
[1] = test system: Candida albicans; assay: Antifungal activity against Candida albicans MTCC 227 assessed as growth inhibition by broth microdilution method; assay type: functional
In short: (§1)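 Fungal MTCC cultures were tested by broth microdilution with DMSO-diluted drug in serial dilutions, as a primary screen followed by a second dilution set for actives. MIC was the lowest concentration inhibiting growth. Each experiment was run three times and the MICs averaged.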

[2] = test system: Aspergillus clavatus; assay: Antifungal activity against Aspergillus clavatus MTCC 1323 assessed as growth inhibition by broth microdilution method; assay type: functional
[3] = test system: Streptococcus pyogenes; assay: Antibacterial activity against Streptococcus pyogenes MTCC 442 assessed as growth inhibition by broth microdilution method; assay type: functional
[4] = test system: Staphylococcus aureus; assay: Antibacterial activity against Staphylococcus aureus MTCC 96 assessed as growth inhibition by broth microdilution method; assay type: functional
[5] = test system: Pseudomonas aeruginosa; assay: Antibacterial activity against Pseudomonas aeruginosa MTCC 441 assessed as growth inhibition by broth microdilution method; assay type: functional
[6] = test system: Escherichia coli; assay: Antibacterial activity against Escherichia coli MTCC 443 assessed as growth inhibition by broth microdilution method; assay type: functional
[7] = test system: Aspergillus niger; assay: Antifungal activity against Aspergillus niger MTCC 282 assessed as growth inhibition by broth microdilution method; assay type: functional; in short: as §1
[8] = test system: Aspergillus clavatus; conditions: MTCC 1323

Molecule	MIC [1] [µg/mL]	MIC [2] [µg/mL]	MIC [3] [µg/mL]	MIC [4] [µg/mL]	MIC [5] [µg/mL]	MIC [6] [µg/mL]	MIC [7] [µg/mL]	MIC [8] [µg/mL]
N#Cc1sc2ncnc(Nc3ccccc3Cl)c2c1-c1ccc(Cl)cc1	500	> 1000	100	200	62.5	125	> 1000	–
N#Cc1sc2ncnc(N3CCOCC3)c2c1-c1ccc(Cl)cc1	1000	> 1000	250	250	200	125	> 1000	–
N#Cc1sc2ncnc(N3CCN(c4cccc(Cl)c4Cl)CC3)c2c1-c1ccc(Cl)cc1	1000	1000	250	250	100	200	500	–
CCN(CC)c1ncnc2sc(C#N)c(-c3ccc(Cl)cc3)c12	1000	> 1000	200	200	250	200	> 1000	–
N#Cc1sc2ncnc(Nc3cccc(Cl)c3)c2c1-c1ccc(Cl)cc1	> 1000	500	250	200	100	100	500	–
CCn1cc(C(=O)O)c(=O)c2cc(F)c(N3CCNCC3)cc21 [NORFLOXACIN]	–	–	10	10	10	10	–	–
CCOC(=O)N1CCN(c2ncnc3sc(C#N)c(-c4ccc(Cl)cc4)c23)CC1	> 1000	1000	250	250	100	62.5	1000	–
Cc1ccccc1Nc1ncnc2sc(C#N)c(-c3ccc(Cl)cc3)c12	> 1000	> 1000	125	250	200	200	> 1000	–
Cc1cccc(Nc2ncnc3sc(C#N)c(-c4ccc(Cl)cc4)c23)c1	> 1000	> 1000	250	250	200	250	> 1000	–
N#Cc1sc2ncnc(N3CCCCC3)c2c1-c1ccc(Cl)cc1	250	> 1000	200	125	250	250	> 1000	–
O=C(N[C@H](CO)[C@H](O)c1ccc([N+](=O)[O-])cc1)C(Cl)Cl [CHLORAMPHENICOL]	–	–	50	50	50	50	–	–
N#Cc1sc2ncnc(Cl)c2c1-c1ccc(Cl)cc1	1000	1000	250	100	250	200	1000	–
N#Cc1sc2ncnc(N3CCN(C(=O)C4COc5ccccc5O4)CC3)c2c1-c1ccc(Cl)cc1 (stereo not drawn)	250	1000	125	100	250	100	1000	–
NC(=O)c1sc2nc[nH]c(=O)c2c1-c1ccc(Cl)cc1	> 1000	500	200	200	200	125	250	–
NC(=O)c1sc(N)c(C(N)=O)c1-c1ccc(Cl)cc1	500	> 1000	200	250	250	200	> 1000	–
N#Cc1sc2ncnc(NCc3ccccc3)c2c1-c1ccc(Cl)cc1	1000	1000	125	100	250	250	1000	–
N#Cc1sc2ncnc(N3CCN(c4nsc5ccccc45)CC3)c2c1-c1ccc(Cl)cc1	500	> 1000	200	200	250	100	> 1000	–
NYSTATIN	100	–	–	–	–	–	100	100
O=C(O)c1cn(C2CC2)c2cc(N3CCNCC3)c(F)cc2c1=O [CIPROFLOXACIN]	–	–	50	50	–	25	–	–
N#Cc1sc2ncnc(N3CCNCC3)c2c1-c1ccc(Cl)cc1	1000	> 1000	100	62.5	250	125	1000	–
GENTAMICIN	–	–	0.5	0.25	1	0.05	–	–
COC1=CC(=O)C[C@@H](C)[C@]12Oc1c(Cl)c(OC)cc(OC)c1C2=O [GRISEOFULVIN]	500	100	–	–	–	–	100	–
N#Cc1sc2nc[nH]c(=O)c2c1-c1ccc(Cl)cc1	500	> 1000	250	200	62.5	100	> 1000	–
CC1(C)S[C@@H]2[C@H](NC(=O)[C@H](N)c3ccccc3)C(=O)N2[C@H]1C(=O)O [AMPICILLIN]	–	–	100	250	–	100	–	–
